Reference: ChEMBL document CHEMBL1122353, “DNA binding studies of 7-bulky-substituted actinomycin analogues” (J Med Chem, 1983)
*1 amine or outer side, *2 acyl side, *3 side chain or, on linkers, in order; H or OH if unused. Where a SMILES comes first, the peptide text is derived from it. Bridges are numbered along the chain shown (N, C = ends). Roman numbers before positions name the chains, in order. [ ]: non-standard residue; d: D form. Actinocin(9to1) = Cc1c2oc3c(C)ccc(C(=O)[*:1])c3nc-2c(C(=O)[*:2])c(N)c1=O; NMeV = CN[C@H](C(=O)O)C(C)C; Sar = CNCC(=O)O

Tests used:
Nucleic Acid [1] = experiment: Time constant of slowest dissociation step of drug from DNA complex; assay type: functional
In short: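 Purified calf thymus DNA–drug complexes were held in 0.01 M phosphate buffer (pH 7.0) at 20 °C, with a DNA (nucleotide):drug ratio of 20:1. 5% NaDodSO4 was added to sequester free drug. Absorbance decay was followed over time at a wavelength chosen for each drug (430–492 nm). τ was taken as the time constant of the slowest dissociation step.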

DNA (Bos taurus) = experiment: Apparent binding constant for calf thymus DNA
Nucleic Acid [2] = experiment: Increase in thermal denaturation temperature of calf thymus DNA; assay type: functional; details: Bos taurus

Cc1c2oc3c(C)c(O)c(N)c(C(=O)N4OC(=O)[C@H](C(C)C)N(C)C(=O)CCNC(=O)[C@@H]5CCCN5C(=O)[C@H](C(C)C)NC(=O)[C@@H]4[C@@H](C)O)c3nc-2c(C(=O)N2OC(=O)[C@H](C(C)C)N(C)C(=O)CCNC(=O)[C@@H]3CCCN3C(=O)[C@H](C(C)C)NC(=O)[C@@H]2[C@@H](C)O)c/c1=N/Cc1ccc(Cl)c(Cl)c1
rel T (Nucleic Acid [1]): 60 | K app (DNA (Bos taurus)): 2.6e+07 M⁻¹ | ΔTm (Nucleic Acid [2]): 7 °C

Cc1c2oc3c(C)c(O)c(N)c(C(=O)N4OC(=O)[C@H](C(C)C)N(C)C(=O)CCNC(=O)[C@@H]5CCCN5C(=O)[C@H](C(C)C)NC(=O)[C@@H]4[C@@H](C)O)c3nc-2c(C(=O)N2OC(=O)[C@H](C(C)C)N(C)C(=O)CCNC(=O)[C@@H]3CCCN3C(=O)[C@H](C(C)C)NC(=O)[C@@H]2[C@@H](C)O)cc1=N
rel T (Nucleic Acid [1]): 125 | K app (DNA (Bos taurus)): 2.3e+07 M⁻¹ | ΔTm (Nucleic Acid [2]): 8 °C

Cc1c2oc3c(C)c(O)c(N)c(C(=O)N4OC(=O)[C@H](C(C)C)N(C)C(=O)CCNC(=O)[C@@H]5CCCN5C(=O)[C@H](C(C)C)NC(=O)[C@@H]4[C@@H](C)O)c3nc-2c(C(=O)N2OC(=O)[C@H](C(C)C)N(C)C(=O)CCNC(=O)[C@@H]3CCCN3C(=O)[C@H](C(C)C)NC(=O)[C@@H]2[C@@H](C)O)c/c1=N/Cc1ccc[nH]1
rel T (Nucleic Acid [1]): 225 | K app (DNA (Bos taurus)): 9.2e+07 M⁻¹ | ΔTm (Nucleic Acid [2]): 16 °C

Cc1c2oc3c(C)ccc(C(=O)N[C@@H]4C(=O)N[C@H](C(C)C)C(=O)N5CCC[C@H]5C(=O)N(C)CC(=O)N(C)[C@@H](C(C)C)C(=O)O[C@@H]4C)c3nc-2c(C(=O)N[C@@H]2C(=O)N[C@H](C(C)C)C(=O)N3CCC[C@H]3C(=O)N(C)CC(=O)N(C)[C@@H](C(C)C)C(=O)O[C@@H]2C)c(N)c1=O (I: T[dV]P[Sar][NMeV] / II: T[dV]P[Sar][NMeV]; ester I:1-I:C, II:1-II:C; linker I:N-II:N via Actinocin(9to1))
rel T (Nucleic Acid [1]): 100 | ΔTm (Nucleic Acid [2]): 8 °C
